Screening results as filed in PubChem BioAssay.
EBNA-1 inh = EBNA-1 DNA-binding inhibitors, primary screen, biochemical, fluorescence polarization; AID 1950, 2009; inhibition, % at 14.8 µM; hit rate 0.34% among 300,000; in the data active means inhibition above about 28%
DNA FID counter = compounds displacing fluorescent DNA intercalator, primary screen, artefact control for HCV NS3 helicase inhibitor project, biochemical, FID fluorescence | inhibition, % at 7.9 µM | hit rate 0.17% among 290,000 | DNA fluorescent intercalator displacement | AID 1845, 2009; in the data active means inhibition above about 37%;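 further: higher means more ethidium bromide displaced from hairpin DNA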
ZTA DNA inh = ZTA (EBV) inhibition in EBNA-1 counter-screen | P03206 | ZTA-DNA binding, fluorescence polarization | inhibition, % at 11 µM | hit rate 0.15% among 320,000 | AID 2234; in the data active means inhibition above about 33%
Target sequence (P03206 whole entry, looked up): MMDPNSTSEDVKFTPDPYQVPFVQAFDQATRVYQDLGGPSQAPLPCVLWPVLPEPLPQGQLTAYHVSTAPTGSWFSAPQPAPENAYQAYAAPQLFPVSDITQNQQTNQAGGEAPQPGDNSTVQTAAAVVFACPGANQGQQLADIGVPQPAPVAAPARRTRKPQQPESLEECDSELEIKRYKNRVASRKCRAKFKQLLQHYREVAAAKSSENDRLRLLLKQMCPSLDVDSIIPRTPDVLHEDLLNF
NR3A LBD binder = binders of NR3A ligand-binding domain, primary screen, biophysical, differential scanning fluorimetry, uHTS; Glutamate receptor ionotropic, NMDA 3A (GRIN3A) ligand-binding domain; NR3A LBD differential scanning fluorimetry, Tm shift; 0% = protein alone, 100% = glycine-bound protein; Tm shift relative to glycine control, % at 25 µM; hit rate 2.5% among 340,000; AID 1259313, 2017;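 active means melting temperature shift of at least 10% of the positive control shift, at one fixed dose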
NS3 helicase inh = inhibitors of HCV NS3 helicase, primary screen, biochemical, Cy5 molecular beacon fluorescence; NS3 helicase DNA unwinding; inhibition, % at 10.9 µM; AID 1800, 2009; hit rate 0.56% among 290,000;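 active means inhibition above the mean of all tested compounds plus 3 SD, set per campaign, cut at about 35% in these data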
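assay system = NS3 helicase fragment of HCV | buffer or medium = MOPS pH 6.5, MgCl2, DTT, Tween20, BSA | timing = 60 min unwinding reaction at 25 °C after ATP addition | signal = Cy5 beacon fluorescence read at start and 1 h | read-out basis = % inhibition of unwinding | control set = low DMSO, high thioflavine S at 110 µM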
FGF22 binding = binders of human FGF22 protein, primary screen, FGF22 synaptogenesis inhibitor project, biophysical, thermal shift, single point. recombinant FGF22 thermal shift, SYPRO orange fluorescence; percent of sucrose octasulfate shift, DMSO zero. activity (Tm shift, normalised), % at 9.99 µM. hit rate 1.5% among 340,000;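 active means mean Tm shift, scaled 0 neutral to 100 positive control, at about 1.3% or above, every replicate too, limit read from the data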
Target sequence (Q9HCT0 whole entry, looked up): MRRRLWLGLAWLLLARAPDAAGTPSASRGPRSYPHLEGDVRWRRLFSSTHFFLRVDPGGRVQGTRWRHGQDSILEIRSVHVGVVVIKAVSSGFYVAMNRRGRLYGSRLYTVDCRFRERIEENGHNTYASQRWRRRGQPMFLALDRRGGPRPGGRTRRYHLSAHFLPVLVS
EBNA-1 confirm = EBNA-1 DNA-binding inhibitors, retest, confirmation, biochemical, fluorescence polarization, triplicate; shares compounds with EBNA-1 inh; hit rate 35% among 830; inhibition, % at 14.8 µM; Recombinant EBNA-1 DBD, Cy5-DNA fluorescence polarization; AID 2292, 2010;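 active means mean inhibition across replicates above a set limit taken from the earlier primary screen, cut at about 28% in these data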
ZTA counter trip = EBV Zta DNA binding inhibitors, counter-screen for EBNA-1 inhibitor project, biochemical, fluorescence polarization, triplicate | 830 tested, under 10 active | Zta-ZRE DNA binding, Cy5 fluorescence polarization | inhibition, % at 11.1 µM | shares compounds with EBNA-1 inh;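 active means mean inhibition over triplicates above a set limit taken from the primary EBNA-1 screen, cut at about 37% in these data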;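 further: purified full length Zta protein with Cy5 labeled ZRE DNA probe; inhibitors lower polarization by freeing the labeled DNA probe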
Numbers stand for hits; - = inactive; . = not tested or not shown. Sampled rows, rich in hits. Any-hit rate of the full collection: about 3.6%.

SMILES | EBNA-1 inh | DNA FID counter | ZTA DNA inh | NR3A LBD binder | NS3 helicase inh | FGF22 binding | EBNA-1 confirm | ZTA counter trip
c1ccc(Cn2cnc3ccccc32)cc1 | - | - | - | - | - | . | . | .
O=C(NNC(=O)c1ccc(NC(=O)c2ccccc2)cc1)c1ccc(F)cc1 | 66.9 | - | - | - | - | - | 103.2 | -
O=C1NC(=Nc2ccc3ccccc3c2)S/C1=C/c1ccco1 | - | - | - | - | - | - | . | .
Cn1c(=O)c(C(=O)CSc2nnc(Nc3ccccc3)s2)c(N)n(Cc2ccccc2)c1=O | 35.1 | - | - | - | - | . | - | -
COC(=O)[C@H](Cc1ccccc1)NC(=O)O[C@H]1C(=O)c2ccc(OC)cc2O[C@@H]1c1ccc2c(c1)OCO2 | 28.7 | - | - | - | - | . | - | -
COc1ccccc1CNC(=O)C[C@H]1C[C@@H]2c3cc(NS(C)(=O)=O)ccc3O[C@@H]2[C@H](CO)O1 | . | . | . | . | . | - | . | .
COc1ccc(-c2ccc(C#N)c(SCC(=O)NC3CC3)n2)cc1OC | 32.3 | - | - | - | - | - | - | -
COc1cccc(S(=O)(=O)N[C@H]2CC[C@H](CCn3cc(-c4ccc(F)cc4)nn3)O[C@H]2CO)c1 | . | . | . | . | . | - | . | .
Cn1c(=O)c(NCCO)c2c3c(cccc31)C(=O)c1ccccc1-2 | - | - | - | - | - | . | . | .
C(=N\Nc1nc(N2CCCC2)nc(N2CCCC2)n1)/c1ccccc1OCc1ccccc1 | 38.2 | - | - | - | - | - | - | -
CCC(=O)Nc1nnc(SCC(=O)c2ccc3c(c2)Cc2ccccc2-3)s1 | 31.1 | - | - | 11.3 | - | - | - | -
C[C@@H]1CCCCO[C@H](CN(C)C(=O)Nc2ccc(C(F)(F)F)cc2)[C@@H](C)CN([C@@H](C)CO)C(=O)c2cc(NC(=O)c3ccccc3)ccc2O1 | . | . | . | . | . | - | . | .
CC(=O)Nc1ccc(S(=O)(=O)Nc2ccc(S(=O)(=O)Nc3ncccn3)cc2)cc1 | 82.4 | - | - | - | - | - | - | -
CCOC(=O)N=S(=O)(Oc1ccc([N+](=O)[O-])cc1)c1ccccc1 (configuration not stated) | 136.6 | - | - | - | - | . | - | -
C[C@@H]1CN([C@@H](C)CO)C(=O)c2cc(C3=CCCC3)cnc2O[C@H]1CN(C)C(=O)CN(C)C | . | . | . | . | . | - | . | .
Cc1ccc(C(=O)CSc2nnc(CNc3ccc(C)cc3C)o2)cc1 | 30.7 | - | - | - | - | . | - | -
COc1ccccc1-c1cnc2c(c1)C(=O)N([C@H](C)CO)C[C@@H](C)[C@@H](CN(C)C(C)=O)O2 | . | . | . | . | . | - | . | .
COc1ccc(-c2ccc(C#N)c(SCC(=O)NCc3ccco3)n2)cc1OC | 45.0 | - | - | - | - | - | 41.5 | -
CC(=O)Nc1ccc(S(=O)(=O)Nc2c(NC3CCCCC3)c3ccccc3oc2=O)cc1 | 32.3 | - | - | - | - | - | - | -
C[C@@H]1CN([C@@H](C)CO)C(=O)c2ccccc2-c2ccccc2CO[C@@H]1CN(C)Cc1ccc2c(c1)OCO2 | . | . | . | . | . | - | . | .
CCC(=O)N(C)C[C@@H]1Oc2ncc(-c3ccccc3C)cc2C(=O)N([C@H](C)CO)C[C@H]1C | . | . | . | . | . | - | . | .
CC(=O)N(C)C[C@@H]1Oc2cc(-c3cccc(C#N)c3)ccc2S(=O)(=O)N([C@H](C)CO)C[C@@H]1C | . | . | . | . | . | - | . | .
COc1ccc(NS(=O)(=O)c2cccc(C(=O)NNC(=O)c3ccccc3OC)c2)cc1 | - | . | - | - | . | - | . | .
